Data set [1] deals with Streptococcus mutans. The experiment in a line: Growth inhibition of Streptococcus mutans UA159 after 16 hrs. Format: organism-based. An outline of the steps:
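S. mutans UA159 co-incubated with compound at various concentrations; growth measured at OD470.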

Data set [2] deals with Streptococcus mutans. The experiment in a line: Inhibition of biofilm formation of Streptococcus mutans UA159 at 200 uM after 16 hrs by crystal violet staining. Format: functional. The following applies: for inhibition at 200 µM: UA159, 16 h. An outline of the steps: (§1)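 S. mutans UA159 co-incubated with compound at various concentrations; biofilm quantified by crystal violet protocol, read at OD562.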

Data set [3] deals with Streptococcus mutans. The data set can be described thus: Inhibition of biofilm formation of Streptococcus mutans UA159 after 16 hrs by crystal violet staining based serial dilution method. Format: functional, organism-based. An outline of the steps:
as §1

The test system of data set [4] is Streptococcus mutans. The data set can be described thus: Growth inhibition of Streptococcus mutans UA159 at 200 uM after 24 hrs. In kind it is organism-based. Conditions: for inhibition at 200 µM: Streptococcus mutans, UA159, 24 h, read-out: GI; for growth inhibition (GI): streptococcus mutans, in vivo, 24 h, 200 µM. An outline of the steps: (§2)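 S. mutans UA159, S. sanguinis or S. gordonii co-incubated with compound at various concentrations; growth read as OD470; inhibition expressed relative to DMSO.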

For data set [5], the system named is Streptococcus mutans. The experiment in a line: Selectivity index, ratio of growth inhibition IC50 for Streptococcus mutans UA159 to biofilm inhibition IC50 for Streptococcus mutans UA159.
Data set [6] deals with Streptococcus gordonii. The experiment in a line: Growth inhibition of Streptococcus gordonii at 200 uM after 24 hrs. The following applies: read-out: GI. In kind it is organism-based. An outline of the steps: as §2
For data set [7], the system named is Streptococcus sanguinis. The data set can be described thus: Growth inhibition of Streptococcus sanguinis SK36 at 200 uM after 24 hrs. The following applies: SK36, 24 h, read-out: GI. An outline of the steps:
as §2

Data set [8] addresses T1, Glucosyltransferase-SI (Streptococcus mutans serotype c (strain ATCC 700610 / UA159)) (UniProt P13470).
T1 sequence (whole entry): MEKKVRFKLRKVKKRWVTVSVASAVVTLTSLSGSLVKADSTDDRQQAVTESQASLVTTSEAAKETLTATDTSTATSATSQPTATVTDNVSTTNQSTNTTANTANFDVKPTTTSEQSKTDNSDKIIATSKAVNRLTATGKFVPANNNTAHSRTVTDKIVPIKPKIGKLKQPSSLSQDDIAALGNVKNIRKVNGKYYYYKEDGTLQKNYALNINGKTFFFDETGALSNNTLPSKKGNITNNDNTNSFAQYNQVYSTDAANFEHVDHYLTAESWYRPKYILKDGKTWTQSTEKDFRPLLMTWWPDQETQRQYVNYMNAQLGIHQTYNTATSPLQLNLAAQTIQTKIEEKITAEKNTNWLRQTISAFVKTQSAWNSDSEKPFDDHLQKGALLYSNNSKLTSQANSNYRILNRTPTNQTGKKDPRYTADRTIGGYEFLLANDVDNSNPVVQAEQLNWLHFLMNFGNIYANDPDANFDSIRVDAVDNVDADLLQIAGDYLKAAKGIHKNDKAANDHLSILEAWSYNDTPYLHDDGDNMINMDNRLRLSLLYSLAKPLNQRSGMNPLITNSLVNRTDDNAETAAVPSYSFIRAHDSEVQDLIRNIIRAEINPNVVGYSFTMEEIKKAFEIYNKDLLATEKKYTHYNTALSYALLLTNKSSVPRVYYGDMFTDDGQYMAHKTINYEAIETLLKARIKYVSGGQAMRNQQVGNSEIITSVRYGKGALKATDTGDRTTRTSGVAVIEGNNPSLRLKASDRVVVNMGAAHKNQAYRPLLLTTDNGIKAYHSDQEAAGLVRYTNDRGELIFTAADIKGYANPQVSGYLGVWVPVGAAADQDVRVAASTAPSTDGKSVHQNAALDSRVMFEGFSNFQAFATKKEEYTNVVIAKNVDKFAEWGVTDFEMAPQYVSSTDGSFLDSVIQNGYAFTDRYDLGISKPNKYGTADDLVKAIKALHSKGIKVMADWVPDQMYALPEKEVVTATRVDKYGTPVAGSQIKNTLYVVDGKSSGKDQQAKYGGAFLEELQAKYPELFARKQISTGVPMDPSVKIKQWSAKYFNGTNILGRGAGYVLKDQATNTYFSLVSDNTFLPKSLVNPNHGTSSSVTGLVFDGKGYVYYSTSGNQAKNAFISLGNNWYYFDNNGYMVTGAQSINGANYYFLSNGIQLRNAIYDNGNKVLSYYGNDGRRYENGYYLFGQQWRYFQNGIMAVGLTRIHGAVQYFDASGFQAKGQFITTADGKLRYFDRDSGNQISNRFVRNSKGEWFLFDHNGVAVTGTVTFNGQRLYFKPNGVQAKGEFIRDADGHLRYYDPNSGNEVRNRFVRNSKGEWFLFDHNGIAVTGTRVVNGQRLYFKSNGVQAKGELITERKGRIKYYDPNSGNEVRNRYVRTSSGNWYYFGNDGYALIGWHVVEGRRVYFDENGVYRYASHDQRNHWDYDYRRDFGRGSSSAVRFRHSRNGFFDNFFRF
The data set can be described thus: Inhibition of Wild-type Streptococcus mutans UA159 glucosyltransferase C at 50 uM by zymography. An outline of the steps: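 Compound (50 µM) added to overnight S. mutans UA159 wild-type cultures; Gtfs concentrated from supernatants, run on duplicate SDS-PAGE; second gel used for zymogram, glucan band intensity taken as Gtf activity.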

The target of data set [9] is T1, Glucosyltransferase-SI (Streptococcus mutans serotype c (strain ATCC 700610 / UA159)). The data set can be described thus: Inhibition of Wild-type Streptococcus mutans UA159 glucosyltransferase C at 50 uM by coomassie blue staining based SDS-PAGE method. An outline of the steps: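 Compound (50 µM) added to overnight S. mutans UA159 wild-type cultures; Gtfs collected and concentrated from supernatants, run on SDS-PAGE in duplicate; one gel Coomassie blue stained for protein levels.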

For data set [10], the system named is Streptococcus mutans. The data set can be described thus: Inhibition of biofilm formation of Streptococcus mutans UA159 at 25 to 100 uM by Syto9 staining based assay. In kind it is functional, organism-based. An outline of the steps: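 S. mutans UA159 wild type co-incubated with compound at various concentrations; resulting biofilms stained with Syto9 and examined by microscopy.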

The mark [11] stands for this setting: Streptococcus mutans, UA159, 16 h, read-out: IC50.
Where [12] appears, read: Streptococcus mutans, UA159, 16 h.

Activity calls are given as the source filed them. The calls are words filed in the database; no cut-off is given here.

With `O=C(/C=C/c1cccc(O)c1)c1ccccc1O`, the results for the half-maximal inhibitory concentration (IC50) in data set [1] (setting [11]) and in [3] (setting [12]) were 32 µM and 64 µM, respectively. Further, the results for the inhibition at 200 µM in [2] and in [4] were 84% and 86%, respectively.
Turning to `O=C(/C=C/c1ccccc1O)c1ccc(O)cc1O`, the inhibition entry in data set [2] was “inactive”. The “growth inhibition (GI)” value in data set [4] is reported as “Not Active”.
In the case of `O=C(/C=C/c1cc(O)c(O)cc1O)c1ccccc1O` (stereo in doubt; 18d) [listing 1 of 2 here], the “Ratio IC50” value in [5] is given as 4.9. Also, the half-inhibitory concentration (IC50) came to 376 µM in data set [1] (read-out: IC50) and 76 µM in [3].
With `O=C(/C=C/c1cc(O)c(O)cc1O)c1ccccc1O` (stereo in doubt; 18c), in data set [5], the “Ratio IC50” value turned out to be 1.5. In addition, the values for the concentration for half-maximal inhibition (IC50) in [1] (setting [11]) and in data set [3] were 323 µM and 224 µM, respectively.
For the molecule `COc1cc(/C=C/C(=O)c2ccc(O)cc2)cc(OC)c1OC`, the “growth inhibition (GI)” value in data set [4] is “Not Active”.
Take `COc1cc(/C=C/C(=O)c2ccccc2O)ccc1O`: the half-maximal inhibitory concentration (IC50) in [1] (setting [11]) turned out to be 44 µM; in data set [3] (setting [12]), 61 µM. The figures for the inhibition at 200 µM in data set [2] and in data set [4] were 86% and 85%, respectively.
`O=C(/C=C/c1cc(Cl)cc(Cl)c1O)c1cccc(O)c1`: the inhibition at 200 µM in [2] amounted to 81%; in data set [4] it was 82%.
For `COc1ccc(/C=C/C(=O)c2cc(O)ccc2O)cc1`, in that order: 87% and 76%.
`O=C(/C=C/c1ccc(O)cc1O)c1cccc(O)c1` (stereo in doubt; 9) [listing 1 of 2 here]: the inhibition at 200 µM in data set [6] was 10%; in data set [2] it was 93%; in [7], 10%; in data set [4], 10%. The IC50 result was “Not Active” in data set [1] and 32 µM in data set [3].
Take `COc1cc(C(=O)/C=C/c2ccccc2O)ccc1O`: the IC50 in data set [1] (setting [11]) was found to be 40 µM; in [3] (setting [12]), 34 µM. The inhibition at 200 µM in [2] was 85%; in data set [4], 71%.
Consider `O=C(/C=C/c1ccc(O)cc1O)c1cccc(O)c1` (stereo in doubt; 9a), for which the “Ratio IC50” value in data set [5] is given as 9.4. For the same molecule, in data set [3], half-maximal inhibition (IC50) required 68 µM.
As to `O=C(/C=C/c1cc(O)c(O)cc1O)c1ccccc1O` (stereo in doubt; 18d) [listing 2 of 2 here], the inhibition result in data set [8] and in data set [9] was “Active” each time.
For the molecule `COc1ccc(/C=C/C(=O)c2ccc(OC)c(OC)c2)cc1O`, the inhibition at 200 µM in [2] stood at 27%; in data set [4] it was 30%.
Take `O=C(/C=C/c1ccccc1O)c1cccc(O)c1`: the “growth inhibition (GI)” value in [4] is listed as “Not Active”.
Consider `O=C(/C=C/c1ccccc1)c1ccc(O)cc1O` [2',4'-DIHYDROXYCHALCONE], for which the inhibition entry in data set [2] was “inactive”. Also, the “growth inhibition (GI)” value in data set [4] is “Not Active”.
On the same counts, the results for `COc1ccc(/C=C/C(=O)c2ccc3c(c2)OCO3)cc1O` are “inactive” and “Not Active”.
`O=C(/C=C/c1ccc(O)cc1O)c1cccc(O)c1` (stereo in doubt; 9) [listing 2 of 2 here]: in data set [10], the inhibition result was “Active”. The inhibition result in data set [3] was “Dose-dependent effect”.
For `O=C(/C=C/c1ccc(O)cc1)c1ccccc1O`, the inhibition at 200 µM in [2] was determined as 27%; in data set [4] it was 48%.
Consider `COc1ccc(/C=C/C(=O)c2cc(N(C)C)c(O)c(N(C)C)c2)cc1`, for which the inhibition entry in data set [2] is “inactive”. Moreover, the “growth inhibition (GI)” value in data set [4] is “Not Active”.

Usually IC50 stands for the concentration that inhibits the measured activity by half.
